This passage reports Km, Drug metabolism and Vmax results from ChEMBL document CHEMBL3526068, “In vitro investigation of human UDP-glucuronosyltransferase isoforms responsible for tacrolimus glucuronidation: predominant contribution of UGT1A4” (Drug Metab Dispos, 2011).

For data set [1], the system named is C=CC[C@@H]1/C=C(\C)C[C@H](C)C[C@H](OC)[C@H]2O[C@@](O)(C(=O)C(=O)N3CCCC[C@H]3C(=O)O[C@H](/C(C)=C/[C@@H]3CC[C@@H](O)[C@H](OC)C3)[C@H](C)[C@@H](O)CC1=O)[C@H](C)C[C@@H]2OC. The data set is described as follows: Activity of UGT1A4*2 mutant (unknown origin) overexpressed in HEK293 cells assessed as enzyme-mediated glucuronidation after 1 hr by Eadie-Hofstee plot analysis. In kind it is ADME, cell-based, Homo sapiens. A digest of the protocol: (§1)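 Tacrolimus at 25–750 μM was incubated 1 h and glucuronide was measured by LC-MS/MS. A kinetic model was fitted, and Vmax was adjusted for UGT1A4 protein content. Data are mean ± SD of triplicates from three independent experiments.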

The test system is the same in data set [2]. The data set is described as follows: Activity of UGT1A4*3 mutant (unknown origin) overexpressed in HEK293 cells assessed as enzyme-mediated glucuronidation after 1 hr by Eadie-Hofstee plot analysis. In kind it is ADME, cell-based, Homo sapiens. The gist of the method:
as §1

The target of data set [3] is T1, UDP-glucuronosyltransferase 1A4 (Homo sapiens, UniProt P22310).
T1 sequence (P22310 whole entry): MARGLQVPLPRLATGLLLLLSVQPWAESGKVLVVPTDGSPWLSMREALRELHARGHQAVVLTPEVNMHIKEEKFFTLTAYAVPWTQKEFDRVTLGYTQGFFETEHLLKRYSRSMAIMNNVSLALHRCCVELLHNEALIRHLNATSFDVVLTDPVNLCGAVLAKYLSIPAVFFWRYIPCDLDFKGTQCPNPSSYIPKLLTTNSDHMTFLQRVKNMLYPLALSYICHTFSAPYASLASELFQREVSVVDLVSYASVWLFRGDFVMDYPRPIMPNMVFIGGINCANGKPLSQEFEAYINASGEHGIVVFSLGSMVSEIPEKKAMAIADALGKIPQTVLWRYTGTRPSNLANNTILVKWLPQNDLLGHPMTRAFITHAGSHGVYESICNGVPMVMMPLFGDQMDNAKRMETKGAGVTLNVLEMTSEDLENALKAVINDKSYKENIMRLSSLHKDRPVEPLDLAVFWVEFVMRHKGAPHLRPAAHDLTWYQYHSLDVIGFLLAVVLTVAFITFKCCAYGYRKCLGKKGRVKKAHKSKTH
The data set is described as follows: Activity at human recombinant UGT1A4 assessed as enzyme-mediated tacrolimus glucuronide formation at 200 uM after 16 hrs by LC-MS analysis. The format is ADME. The gist of the method: (§2)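 Microsomes from human liver, kidney and intestine, or from HEK293 cells overexpressing individual UGT1A or UGT2B enzymes, were prepared by differential centrifugation. They were incubated 16 h at 37°C with 200 μM tacrolimus. Tacrolimus glucuronide was detected by LC-MS/MS (C8 column, ammonium acetate/acetic acid–methanol gradient, positive electrospray), with CsA d4 as a marker.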

Data set [4] can be described thus: Activity of UGT1A4*1 mutant (unknown origin) overexpressed in HEK293 cells assessed as enzyme-mediated glucuronidation at 25 to 750 uM after 1 hr by Eadie-Hofstee plot analysis. The format is ADME, cell-based. Conditions: human, hek293, 1 h. The gist of the method: as §1
The target of data set [5] is UDP-glucuronosyltransferase 1A4 (Homo sapiens, UniProt P22310, P24T). The data set is described as follows: Activity of UGT1A4*2 mutant (unknown origin) overexpressed in HEK293 cells assessed as enzyme-mediated glucuronidation at 25 to 750 uM after 1 hr by Eadie-Hofstee plot analysis. The conditions noted are these: hek293, 1 h. In kind it is ADME, cell-based. A digest of the protocol:
as §1

The next data set relates to UGT1A4*4. Briefly: Activity of UGT1A4*4 mutant (unknown origin) overexpressed in HEK293 cells assessed as enzyme-mediated glucuronidation after 1 hr by Eadie-Hofstee plot analysis. In kind it is ADME, cell-based. The conditions noted are these: human, HEK293 cells overexpressing UGT1A4*4. The gist of the method:
as §1

In data set [6] the target is T2, UDP-glucuronosyltransferase 2B7 (Homo sapiens, UniProt P16662).
T2 sequence (P16662 whole entry): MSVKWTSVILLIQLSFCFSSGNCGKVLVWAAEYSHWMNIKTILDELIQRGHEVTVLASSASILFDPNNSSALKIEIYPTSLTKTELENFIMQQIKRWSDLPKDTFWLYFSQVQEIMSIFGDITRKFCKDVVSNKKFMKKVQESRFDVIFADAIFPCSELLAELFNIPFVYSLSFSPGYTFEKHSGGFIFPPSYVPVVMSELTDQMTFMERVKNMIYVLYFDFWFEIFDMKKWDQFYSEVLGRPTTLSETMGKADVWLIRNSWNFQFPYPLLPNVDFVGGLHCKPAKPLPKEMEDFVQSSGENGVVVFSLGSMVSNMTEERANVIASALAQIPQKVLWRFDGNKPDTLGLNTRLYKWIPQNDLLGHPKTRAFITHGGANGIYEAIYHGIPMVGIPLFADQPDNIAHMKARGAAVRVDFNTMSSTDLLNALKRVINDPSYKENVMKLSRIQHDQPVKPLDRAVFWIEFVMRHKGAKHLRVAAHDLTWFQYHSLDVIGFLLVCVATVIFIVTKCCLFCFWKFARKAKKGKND
The data set is described as follows: Drug metabolism in human kidney microsomes assessed as UGT2B7-mediated tacrolimus glucuronide formation at 200 uM after 16 hrs by LC-MS analysis. The format is ADME. A digest of the protocol:
as §2

The target in data set [7] is UDP-glucuronosyltransferase 1A4 (Homo sapiens, UniProt P22310, L48V). The data set is described as follows: Activity of UGT1A4*3 mutant (unknown origin) overexpressed in HEK293 cells assessed as enzyme-mediated glucuronidation at 25 to 750 uM after 1 hr by Eadie-Hofstee plot analysis. The format is ADME, cell-based. Conditions: hek293, 1 h. The gist of the method: as §1

In a further data set the test system is UGT1A4*1. Briefly: Activity of UGT1A4*1 mutant (unknown origin) overexpressed in HEK293 cells assessed as enzyme-mediated glucuronidation after 1 hr by Eadie-Hofstee plot analysis. In kind it is ADME, cell-based. Conditions: human, HEK293 cells overexpressing UGT1A4*1. The gist of the method:
as §1

Data set [8] is described as follows: Drug metabolism in human intestine assessed as glucuronidation after 1 hr by Eadie-Hofstee plot analysis. The format is ADME, tissue-based. The gist of the method:
(§3)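 Pooled human intestine microsomes were incubated 1 h with tacrolimus at 25–750 μM. Glucuronide formation was measured by LC-MS/MS, and kinetic parameters came from a selected enzyme kinetic model fit. Data are mean ± SD of triplicate determinations from three independent experiments.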

Data set [9] can be described thus: Drug metabolism in human intestine microsomes assessed as glucuronidation at 200 uM after 16 hrs by LC-MS analysis. The format is ADME. The gist of the method:
as §2

Data set [10] is described as follows: Activity of UGT1A4*4 mutant (unknown origin) overexpressed in HEK293 cells assessed as enzyme-mediated glucuronidation at 25 to 750 uM after 1 hr by Eadie-Hofstee plot analysis. The format is ADME, cell-based. Conditions: human, hek293, 1 h. The gist of the method:
as §1

Data set [11] is described as follows: Drug metabolism in human intestine assessed as glucuronidation at 25 to 750 uM after 1 hr by Eadie-Hofstee plot analysis. The format is ADME, tissue-based. The gist of the method:
as §3

A further data set concerns Liver microsome. The data set is described as follows: Drug metabolism in human liver microsomes assessed as glucuronidation at 200 uM after 16 hrs by LC-MS analysis. The format is ADME. A digest of the protocol: as §2

UDP-glucuronosyltransferase 1A4 (Homo sapiens, UniProt P22310, L48V), sequence (P22310 29-534 L48V limits assumed): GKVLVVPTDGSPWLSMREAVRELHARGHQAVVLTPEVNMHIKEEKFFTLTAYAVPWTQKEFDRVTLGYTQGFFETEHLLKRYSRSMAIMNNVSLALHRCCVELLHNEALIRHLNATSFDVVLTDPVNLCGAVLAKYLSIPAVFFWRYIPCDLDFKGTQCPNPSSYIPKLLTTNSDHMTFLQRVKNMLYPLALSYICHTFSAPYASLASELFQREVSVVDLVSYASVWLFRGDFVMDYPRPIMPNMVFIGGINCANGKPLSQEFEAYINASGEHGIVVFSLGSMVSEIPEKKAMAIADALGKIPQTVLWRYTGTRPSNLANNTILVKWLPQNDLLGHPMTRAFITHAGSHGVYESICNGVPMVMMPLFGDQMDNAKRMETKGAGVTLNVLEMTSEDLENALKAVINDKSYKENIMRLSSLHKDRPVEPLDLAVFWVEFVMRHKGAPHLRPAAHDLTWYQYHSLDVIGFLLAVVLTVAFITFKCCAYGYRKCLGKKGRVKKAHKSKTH
UDP-glucuronosyltransferase 1A4 (Homo sapiens, UniProt P22310, P24T), sequence (P22310 whole entry P24T): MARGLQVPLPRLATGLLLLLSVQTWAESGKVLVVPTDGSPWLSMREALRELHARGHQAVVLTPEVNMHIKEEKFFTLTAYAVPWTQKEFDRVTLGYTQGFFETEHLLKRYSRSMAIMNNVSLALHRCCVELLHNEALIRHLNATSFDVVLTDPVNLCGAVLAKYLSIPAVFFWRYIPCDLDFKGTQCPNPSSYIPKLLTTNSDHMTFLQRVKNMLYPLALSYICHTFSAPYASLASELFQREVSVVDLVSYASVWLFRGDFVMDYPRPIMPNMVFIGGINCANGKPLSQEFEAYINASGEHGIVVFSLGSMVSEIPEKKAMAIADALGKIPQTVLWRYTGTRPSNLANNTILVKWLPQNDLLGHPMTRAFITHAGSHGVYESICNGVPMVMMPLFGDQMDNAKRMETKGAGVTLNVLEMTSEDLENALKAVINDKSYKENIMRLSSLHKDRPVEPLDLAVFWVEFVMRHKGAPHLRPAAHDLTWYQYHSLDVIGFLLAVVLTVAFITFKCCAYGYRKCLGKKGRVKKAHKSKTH

Turning to “UDP-glucuronosyltransferase 1A4 (Homo sapiens; P24T)”, the Km in data set [1] was 114 µM.

“UDP-glucuronosyltransferase 1A4 (Homo sapiens; L48V)”: the Km in [2] was 126 µM.

Regarding `C=CC[C@@H]1/C=C(\C)C[C@H](C)C[C@H](OC)[C@H]2O[C@@](O)(C(=O)C(=O)N3CCCC[C@H]3C(=O)O[C@H](/C(C)=C/[C@@H]3CC[C@@H](O)[C@H](OC)C3)[C@H](C)[C@@H](O)CC1=O)[C@H](C)C[C@@H]2OC` [TACROLIMUS ANHYDROUS], the Drug metabolism entry in data set [3] is “metabolite_detected”; in data set [6], “metabolite_not_detected”; in data set [9] it was “metabolite_detected”; with Liver microsome, “metabolite_detected”. Also, the Vmax in [4] came out at 1.65 area/min/mg; in [5], 1.65 area/min/mg; in data set [7], 2.23 area/min/mg; in data set [10], 3.14 area/min/mg; in [11] it was 0.04 area/min/mg. In addition, the values for the Km at 1 h (in the data set with UGT1A4*4; in the data set with UGT1A4*1; in data set [8]) were 101 µM, 91 µM and 51.8 µM, respectively.
